Among the data in ChEMBL document CHEMBL1125107, “Cephalosporin 3'-quinolone esters with a dual mode of action” (J Med Chem, 1990) are MIC values, retold here.

≈ marks a conversion by molar mass, not a printed value.

One assay deals with Staphylococcus aureus. The experiment in a line: Minimum inhibitory concentration against Staphylococcus aureus 95 (Methicillin-resistant, high-level beta-lactamase producer). Type of assay: functional. Put shortly:
(§1)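 Serial 2-fold broth dilution in Mueller-Hinton broth, run by standard methodology; read-out is the minimum inhibitory concentration (MIC).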
Regarding `CCn1cc(C(=O)OCC2=C(C(=O)O)N3C(=O)[C@@H](NC(=O)Cc4cccs4)C3SC2)c(=O)c2cc(F)c(N3CCN(C=O)CC3)cc21` (stereo not given in full), the minimal inhibitory concentration (MIC) (usually the lowest concentration found to suppress growth) turned out to be 4 µg/mL (≈ 5.85 µM).

`CCn1cc(C(=O)OCC2=C(C(=O)O)N3C(=O)[C@@H](NC(=O)COc4ccccc4)C3SC2)c(=O)c2cc(F)c(-n3cccc3)cc21` (stereo not given in full) registered an MIC of 0.5 µg/mL (≈ 0.773 µM).

In turn, `CCn1cc(C(=O)OCC2=C(C(=O)O)N3C(=O)[C@@H](NC(=O)/C(=N/OC)c4csc(N)n4)C3SC2)c(=O)c2cc(F)c(N3CCN(C=O)CC3)cc21` (stereo not given in full) registered an MIC of 8 µg/mL (≈ 10.8 µM).

In turn, `CCn1cc(C(=O)OCC2=C(C(=O)O)N3C(=O)[C@@H](NC(=O)/C(=N/OC)c4csc(N)n4)C3SC2)c(=O)c2ccc(C)nc21` (stereo not given in full) displayed a minimum inhibitory concentration (MIC) of 8 µg/mL (≈ 12.7 µM).

As for `CCn1cc(C(=O)OCC2=C(C(=O)O)N3C(=O)[C@@H](NC(=O)Cc4cccs4)C3SC2)c(=O)c2cc3c(cc21)OCO3` (stereo not given in full), it took 4 µg/mL (≈ 6.69 µM) to inhibit growth (MIC). Against the preceding compound, the MIC is about 2-fold lower.

`CCn1cc(C(=O)OCC2=C(C(=O)O)N3C(=O)[C@@H](NC(=O)COc4ccccc4)C3SC2)c(=O)c2cc(F)c(N3CCSCC3)cc21` (stereo not given in full) returned an MIC of 0.5 µg/mL (≈ 0.732 µM).

The test system of the next assay is Pseudomonas aeruginosa. The experiment in a line: Evaluated for the minimum inhibitory concentration against Pseudomonas aeruginosa 18S/H (Class Id beta-lactamase overproducer). The assay is classed as functional. The method, boiled down: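 MIC by serial 2-fold dilution in Mueller-Hinton broth; results given as minimum inhibitory concentrations (nmol/mL).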
In the case of `CCn1cc(C(=O)OCC2=C(C(=O)O)N3C(=O)[C@@H](NC(=O)Cc4cccs4)C3SC2)c(=O)c2cc(F)c(N3CCN(C=O)CC3)cc21` (stereo not given in full), the lowest concentration to inhibit growth (MIC) was 16 µg/mL (≈ 23.4 µM).

`CCn1cc(C(=O)OCC2=C(C(=O)O)N3C(=O)[C@@H](NC(=O)COc4ccccc4)C3SC2)c(=O)c2cc(F)c(-n3cccc3)cc21` (stereo not given in full) returned an MIC of 128 µg/mL (≈ 198 µM).

Regarding `CCn1cc(C(=O)OCC2=C(C(=O)O)N3C(=O)[C@@H](NC(=O)/C(=N/OC)c4csc(N)n4)C3SC2)c(=O)c2cc(F)c(N3CCN(C=O)CC3)cc21` (stereo not given in full), the MIC was found to be 32 µg/mL (≈ 43.1 µM).

The compound `CCn1cc(C(=O)OCC2=C(C(=O)O)N3C(=O)[C@@H](NC(=O)/C(=N/OC)c4csc(N)n4)C3SC2)c(=O)c2ccc(C)nc21` (stereo not given in full) registered an MIC of 64 µg/mL (≈ 102 µM).

`CCn1cc(C(=O)OCC2=C(C(=O)O)N3C(=O)[C@@H](NC(=O)Cc4cccs4)C3SC2)c(=O)c2cc3c(cc21)OCO3` (stereo not given in full) gave an MIC of 8 µg/mL (≈ 13.4 µM). Compared with the last compound, the MIC is about 8-fold lower.

Compound `CCn1cc(C(=O)OCC2=C(C(=O)O)N3C(=O)[C@@H](NC(=O)COc4ccccc4)C3SC2)c(=O)c2cc(F)c(N3CCSCC3)cc21` (stereo not given in full) had an MIC of 64 µg/mL (≈ 93.7 µM).

The next assay has as its system Streptococcus pyogenes. Briefly: Minimum inhibitory concentration against Streptococcus pyogenes 4. Type of assay: functional. The method, boiled down:
(§2)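 Broth MIC determination: serial 2-fold dilutions in Mueller-Hinton broth by standard methodology; the lowest concentration inhibiting growth is reported as the MIC, in nmol/mL.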
The compound `CCn1cc(C(=O)OCC2=C(C(=O)O)N3C(=O)[C@@H](NC(=O)COc4ccccc4)C3SC2)c(=O)c2cc(F)c(-n3cccc3)cc21` (stereo not given in full) returned an MIC of 2 µg/mL (≈ 3.09 µM).

Turning to `CCn1cc(C(=O)OCC2=C(C(=O)O)N3C(=O)[C@@H](NC(=O)COc4ccccc4)C3SC2)c(=O)c2cc(F)c(N3CCSCC3)cc21` (stereo not given in full), it took 4 µg/mL (≈ 5.86 µM) to inhibit growth (MIC).

A further assay has as its system Streptococcus pneumoniae. Briefly: Minimum inhibitory concentration against Streptococcus pneumoniae 6301. Type of assay: functional. Put shortly:
as §2
For the compound `CCn1cc(C(=O)OCC2=C(C(=O)O)N3C(=O)[C@@H](NC(=O)Cc4cccs4)C3SC2)c(=O)c2cc(F)c(N3CCN(C=O)CC3)cc21` (stereo not given in full), 0.063 µg/mL (≈ 0.0921 µM) was the least that counted as inhibitory (MIC).

In turn, `CCn1cc(C(=O)OCC2=C(C(=O)O)N3C(=O)[C@@H](NC(=O)COc4ccccc4)C3SC2)c(=O)c2cc(F)c(-n3cccc3)cc21` (stereo not given in full) had a minimum inhibitory concentration (MIC) of 2 µg/mL (≈ 3.09 µM).

`CCn1cc(C(=O)OCC2=C(C(=O)O)N3C(=O)[C@@H](NC(=O)COc4ccccc4)C3SC2)c(=O)c2cc(F)c(N3CCSCC3)cc21` (stereo not given in full) showed an MIC of 2 µg/mL (≈ 2.93 µM).

A further assay concerns Pseudomonas aeruginosa. The experiment in a line: Minimum inhibitory concentration against Pseudomonas aeruginosa ATCC 27853. The assay is classed as functional. Put shortly:
as §2
For `CCn1cc(C(=O)OCC2=C(C(=O)O)N3C(=O)[C@@H](NC(=O)Cc4cccs4)C3SC2)c(=O)c2cc(F)c(N3CCN(C=O)CC3)cc21` (stereo not given in full), the MIC is > 128 µg/mL.

Regarding `CCn1cc(C(=O)OCC2=C(C(=O)O)N3C(=O)[C@@H](NC(=O)COc4ccccc4)C3SC2)c(=O)c2cc(F)c(-n3cccc3)cc21` (stereo not given in full), the MIC is > 128 µg/mL.

Regarding `CCn1cc(C(=O)OCC2=C(C(=O)O)N3C(=O)[C@@H](NC(=O)/C(=N/OC)c4csc(N)n4)C3SC2)c(=O)c2cc(F)c(N3CCN(C=O)CC3)cc21` (stereo not given in full), the MIC is > 128 µg/mL.

Turning to `CCn1cc(C(=O)OCC2=C(C(=O)O)N3C(=O)[C@@H](NC(=O)/C(=N/OC)c4csc(N)n4)C3SC2)c(=O)c2ccc(C)nc21` (stereo not given in full), the MIC was > 128 µg/mL.

Consider `CCn1cc(C(=O)OCC2=C(C(=O)O)N3C(=O)[C@@H](NC(=O)Cc4cccs4)C3SC2)c(=O)c2cc3c(cc21)OCO3` (stereo not given in full), for which the MIC is > 128 µg/mL.

For `CCn1cc(C(=O)OCC2=C(C(=O)O)N3C(=O)[C@@H](NC(=O)COc4ccccc4)C3SC2)c(=O)c2cc(F)c(N3CCSCC3)cc21` (stereo not given in full), the MIC came out at 128 µg/mL (≈ 187 µM).

Another assay concerns Proteus vulgaris. The experiment in a line: Minimum inhibitory concentration against Proteus vulgaris 1028 BC (Class Ic beta-lactamase overproducer). The assay is classed as functional. The method, boiled down: as §2
In turn, `CCn1cc(C(=O)OCC2=C(C(=O)O)N3C(=O)[C@@H](NC(=O)Cc4cccs4)C3SC2)c(=O)c2cc(F)c(N3CCN(C=O)CC3)cc21` (stereo not given in full) had an MIC of 4 µg/mL (≈ 5.85 µM).

`CCn1cc(C(=O)OCC2=C(C(=O)O)N3C(=O)[C@@H](NC(=O)COc4ccccc4)C3SC2)c(=O)c2cc(F)c(-n3cccc3)cc21` (stereo not given in full) had an MIC of 16 µg/mL (≈ 24.7 µM).

For `CCn1cc(C(=O)OCC2=C(C(=O)O)N3C(=O)[C@@H](NC(=O)/C(=N/OC)c4csc(N)n4)C3SC2)c(=O)c2cc(F)c(N3CCN(C=O)CC3)cc21` (stereo not given in full), the minimal inhibitory concentration (MIC) came out at 8 µg/mL (≈ 10.8 µM).

With `CCn1cc(C(=O)OCC2=C(C(=O)O)N3C(=O)[C@@H](NC(=O)/C(=N/OC)c4csc(N)n4)C3SC2)c(=O)c2ccc(C)nc21` (stereo not given in full), the MIC was 4 µg/mL (≈ 6.37 µM).

Compound `CCn1cc(C(=O)OCC2=C(C(=O)O)N3C(=O)[C@@H](NC(=O)Cc4cccs4)C3SC2)c(=O)c2cc3c(cc21)OCO3` (stereo not given in full) gave an MIC of 0.25 µg/mL (≈ 0.418 µM).

Turning to `CCn1cc(C(=O)OCC2=C(C(=O)O)N3C(=O)[C@@H](NC(=O)COc4ccccc4)C3SC2)c(=O)c2cc(F)c(N3CCSCC3)cc21` (stereo not given in full), the minimum inhibitory concentration (MIC) is 1 µg/mL (≈ 1.46 µM).

In a further assay the test system is Staphylococcus aureus. The experiment in a line: Evaluated for the minimum inhibitory concentration against Staphylococcus aureus 1059B ( inducible, high level beta-lactamase producer). The assay is classed as functional. Put shortly: as §1
As to `CCn1cc(C(=O)OCC2=C(C(=O)O)N3C(=O)[C@@H](NC(=O)COc4ccccc4)C3SC2)c(=O)c2cc(F)c(N3CCSCC3)cc21` (stereo not given in full), the MIC worked out at 0.25 µg/mL (≈ 0.366 µM).
